Assays:
[1] = molecular target: Dipeptidyl peptidase 9 (Homo sapiens, UniProt Q86TI2); assay: Inhibition of recombinant full-length human N-terminal GST-tagged DPP9 expressed in Sf9 insect cells using Gly-Pro-AMC as substrate measured at 60 secs interval for 20 mins by fluorescence assay
[2] = molecular target: Dipeptidyl peptidase 8 (Homo sapiens, UniProt Q6V1X1); assay: Inhibition of recombinant full-length human N-terminal GST-tagged DPP8 expressed in Sf9 insect cells using Gly-Pro-AMC as substrate measured at 60 secs interval for 20 mins by fluorescence assay
Sequence of Dipeptidyl peptidase 8 (Q6V1X1 whole entry): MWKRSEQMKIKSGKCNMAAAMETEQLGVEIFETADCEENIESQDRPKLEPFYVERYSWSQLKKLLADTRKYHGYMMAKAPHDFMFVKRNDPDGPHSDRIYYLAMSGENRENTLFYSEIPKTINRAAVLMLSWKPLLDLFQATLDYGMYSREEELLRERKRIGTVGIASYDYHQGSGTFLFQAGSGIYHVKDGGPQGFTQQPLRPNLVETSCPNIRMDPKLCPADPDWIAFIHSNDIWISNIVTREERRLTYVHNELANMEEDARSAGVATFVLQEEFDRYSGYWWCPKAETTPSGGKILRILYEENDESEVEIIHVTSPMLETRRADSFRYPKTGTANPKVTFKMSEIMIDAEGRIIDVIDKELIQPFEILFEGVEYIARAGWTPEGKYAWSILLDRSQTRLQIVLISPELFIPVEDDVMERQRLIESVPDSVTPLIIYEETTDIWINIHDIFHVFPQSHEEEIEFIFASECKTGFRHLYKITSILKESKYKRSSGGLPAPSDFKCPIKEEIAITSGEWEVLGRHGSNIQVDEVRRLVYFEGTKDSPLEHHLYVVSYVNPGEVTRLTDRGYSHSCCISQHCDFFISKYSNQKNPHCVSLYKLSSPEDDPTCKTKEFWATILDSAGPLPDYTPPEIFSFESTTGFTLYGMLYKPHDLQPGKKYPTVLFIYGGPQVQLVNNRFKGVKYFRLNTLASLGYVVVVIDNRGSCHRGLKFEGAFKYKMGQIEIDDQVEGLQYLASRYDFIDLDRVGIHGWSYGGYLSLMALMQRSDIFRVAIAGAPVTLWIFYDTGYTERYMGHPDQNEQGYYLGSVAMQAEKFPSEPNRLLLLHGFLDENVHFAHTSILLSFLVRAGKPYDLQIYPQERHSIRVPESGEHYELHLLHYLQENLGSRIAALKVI

[3] = Cytotoxicity against human LO2 cells assessed as cell viability at 20 uM after 48 hrs by MTT assay relative to control; format: cell-based, L02; settings: read-out: Activity
Summary of the method: (§1)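 Hepatic LO2 cells grown in DMEM with 10% FBS and antibiotics at 37 °C, 5% CO2; log-phase cells seeded at 1 × 10^4 per well and exposed to compounds for 48 h. MTT (5 mg/mL stock in PBS) added 4 h before end; formazan dissolved in DMSO, absorbance read at 490 nm.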

[4] = Drug metabolism in rat plasma assessed as (R)-2-((4-(3-Aminopiperidin-1-yl)-3-(but-2-yn-1-yl)-2,6-dioxo-3,6-dihydropyrimidin-1(2H)-yl)methyl)-6-fluorobenzoic acid hydrochloride formation at 1 uM after 30 mins by LC/MS/MS method; format: ADME, cell-free; settings: 0.5 h
Summary of the method: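 Ester prodrug incubated with rat plasma at 37 °C for 0 and 30 min; ester and formed acid quantified by LC/MS/MS.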

[5] = Cytotoxicity against human LO2 cells assessed as cell viability at 50 uM after 48 hrs by MTT assay relative to control; format: cell-based, L02; settings: read-out: Activity; summary of the method: as §1
[6] = Retention time of the compound in rat plasma at 1 uM by LC/MS/MS method; format: ADME, cell-free
[7] = Retention time of the compound in water at 1 uM by LC/MS/MS method; format: physicochemical; settings: buffer
[8] = Cytotoxicity against human LO2 cells assessed as cell viability at 100 uM after 48 hrs by MTT assay relative to control; format: cell-based, L02; settings: read-out: Activity; summary of the method: as §1
[9] = system: Mus musculus; assay: Hypoglycemic activity in po dosed Kunming mouse assessed as decrease in blood glucose AUC (0 to 120 mins) administered as single dose treated for 30 mins prior to glucose load by OGTT; format: functional, organism-based
Summary of the method: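 Male Kunming mice (20±2 g) fasted overnight (12 h), randomized (n = 8), given a single oral dose suspended in water vehicle; oral glucose 3 g/kg 30 min later. Blood sampled at -30, 0, 15, 30, 60 and 120 min; glucose AUC0–120 min versus vehicle, mean ± SEM, one-way ANOVA with Dunnett's test.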

[10] = Retention time of the compound in rat plasma by LC/MS/MS method; format: ADME, cell-free

Sequence of Dipeptidyl peptidase 9 (Q86TI2 whole entry): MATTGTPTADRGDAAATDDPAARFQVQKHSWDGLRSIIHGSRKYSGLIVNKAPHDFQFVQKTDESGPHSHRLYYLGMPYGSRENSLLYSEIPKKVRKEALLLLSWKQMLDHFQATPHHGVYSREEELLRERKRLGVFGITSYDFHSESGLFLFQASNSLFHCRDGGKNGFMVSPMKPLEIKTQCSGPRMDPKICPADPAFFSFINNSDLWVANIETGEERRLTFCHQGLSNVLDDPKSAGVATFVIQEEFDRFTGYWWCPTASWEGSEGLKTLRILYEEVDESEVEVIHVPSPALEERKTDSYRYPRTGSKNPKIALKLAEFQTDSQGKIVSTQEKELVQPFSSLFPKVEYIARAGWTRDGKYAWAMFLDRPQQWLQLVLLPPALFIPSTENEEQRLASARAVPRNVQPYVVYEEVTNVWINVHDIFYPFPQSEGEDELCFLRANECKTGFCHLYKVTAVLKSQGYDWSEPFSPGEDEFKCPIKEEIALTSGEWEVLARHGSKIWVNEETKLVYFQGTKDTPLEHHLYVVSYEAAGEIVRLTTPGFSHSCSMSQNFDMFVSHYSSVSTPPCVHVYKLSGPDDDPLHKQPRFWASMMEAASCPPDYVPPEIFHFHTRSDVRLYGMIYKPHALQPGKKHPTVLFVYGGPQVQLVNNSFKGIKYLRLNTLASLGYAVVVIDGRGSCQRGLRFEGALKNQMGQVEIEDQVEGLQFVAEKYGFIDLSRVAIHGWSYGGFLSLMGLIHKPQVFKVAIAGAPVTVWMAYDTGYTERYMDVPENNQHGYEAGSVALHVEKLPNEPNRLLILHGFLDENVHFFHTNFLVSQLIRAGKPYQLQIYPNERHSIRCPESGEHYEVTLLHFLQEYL

| Compound | IC50 [1] | IC50 [2] | viability at 48 h, 100 µM [8] | also measured |
| --- | --- | --- | --- | --- |
| CC#CCn1c(N2CCC[C@@H](N)C2)cc(=O)n(Cc2cc(OC)ccc2C(=O)O)c1=O | > 100 µM | > 100 µM |  |  |
| COc1cccc2c1C(=O)c1c(O)c3c(c(O)c1C2=O)C[C@@](O)(C(=O)CO)C[C@@H]3O[C@H]1C[C@H](N)[C@H](O)[C@H](C)O1 [DOXORUBICIN] |  |  |  | viability at 48 h, 20 µM [3]: 11% |
| CC#CCn1c(N2CCC[C@@H](N)C2)cc(=O)n(Cc2cccc(F)c2C(=O)OC)c1=O | > 100 µM | > 100 µM | 70% | Drug metabolism [4]: Metabolite_Detected; viability at 48 h, 50 µM [5]: 90%; Retention_time [6]: 5.41 min; Retention_time [7]: 5.41 min; Activity [9]: Dose-dependent effect |
| CC#CCn1c(N2CCC[C@@H](N)C2)cc(=O)n(Cc2cc(Br)ccc2C(=O)O)c1=O | > 100 µM | > 100 µM | 70% | viability at 48 h, 50 µM [5]: 90% |
| CC#CCn1c(N2CCC[C@@H](N)C2)cc(=O)n(Cc2cc(C#N)ccc2C(=O)O)c1=O | > 100 µM | > 100 µM |  |  |
| CC#CCn1c(N2CCC[C@@H](N)C2)cc(=O)n(Cc2ccc(Cl)cc2C(=O)O)c1=O | > 100 µM | > 100 µM |  |  |
| CC#CCn1c(N2CCC[C@@H](N)C2)cc(=O)n(Cc2ccccc2C(=O)O)c1=O | > 100 µM | > 100 µM |  |  |
| CC#CCn1c(N2CCC[C@@H](N)C2)cc(=O)n(Cc2cc(Br)ccc2C(=O)OC)c1=O | > 100 µM | > 100 µM | 14% |  |
| CC#CCn1c(N2CCC[C@@H](N)C2)cc(=O)n(Cc2ccc(Br)cc2C(=O)O)c1=O | > 100 µM | > 100 µM |  |  |
| CC#CCn1c(N2CCC[C@@H](N)C2)cc(=O)n(Cc2ccc(F)cc2C(=O)O)c1=O | > 100 µM | > 100 µM |  |  |
| CC#CCn1c(N2CCC[C@@H](N)C2)cc(=O)n(Cc2cccc(F)c2C(=O)O)c1=O |  |  | 70% | Retention_time [10]: 2 min; viability at 48 h, 50 µM [5]: 90%; Retention_time [7]: 2.03 min |
